Laboratory results reported in ChEMBL document CHEMBL1949512, “RO4383596, an orally active KDR, FGFR, and PDGFR inhibitor: synthesis and biological evaluation” (Bioorg Med Chem, 2005).

Experiments:
[1] = target: Tyrosine-protein kinase Fyn (Homo sapiens, UniProt P06241); experiment: Inhibition of Fyn by IMAP assay
Procedure, shortened: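 IMAP fluorescence-polarisation assay: kinase activity read as phosphorylated fluorescent peptide substrate binding preferentially to immobilised metal beads. Reactions run with ATP at three times the Km.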

[2] = system: Mus musculus; experiment: Dose normalized AUC in […] mouse at 100 mg/kg, po; format: ADME, organism-based; parameters: dose 100 mg/kg, route oral; conditions: in vivo
Procedure, shortened: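 A separate group of female mice received one 100 mg/kg oral dose. Median PK parameters were calculated for that cohort.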

[3] = system: MDA-MB-435; experiment: Antiproliferative activity against human MDA-MB-435 cells
[4] = Cmax in C57/BL6 mouse at 25 mg/kg, po bid for 5 days; format: ADME, organism-based; parameters: dose 25 mg/kg, route oral; conditions: in vivo
Procedure, shortened: (§1)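 Female C57/BL6 mice were dosed orally twice daily for 5 days with a suspension in 2% Klucel LF/0.1% Tween 80 in water. Six mice per dose were split into two subgroups of three, each sampled at alternate time points. Retro-orbital blood was taken at 0, 1, 4 and 8 h post-dose into EDTA, and plasma was analysed by LC-MS/MS. Parameters come from mean concentrations; AUC0–8h by linear trapezoidal rule; Cmax and Tmax as observed.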

[5] = system: Mus musculus; experiment: Dose normalized AUC in C57/BL6 mouse at 25 mg/kg, po bid for 5 days; format: ADME, organism-based; parameters: dose 25 mg/kg, route oral; conditions: in vivo, 120 h; procedure, shortened: as §1
[6] = target: Mitogen-activated protein kinase 1 (Homo sapiens, UniProt P28482); experiment: Inhibition of ERK2 by IMAP assay
Chain of Mitogen-activated protein kinase 1 (P28482 whole entry): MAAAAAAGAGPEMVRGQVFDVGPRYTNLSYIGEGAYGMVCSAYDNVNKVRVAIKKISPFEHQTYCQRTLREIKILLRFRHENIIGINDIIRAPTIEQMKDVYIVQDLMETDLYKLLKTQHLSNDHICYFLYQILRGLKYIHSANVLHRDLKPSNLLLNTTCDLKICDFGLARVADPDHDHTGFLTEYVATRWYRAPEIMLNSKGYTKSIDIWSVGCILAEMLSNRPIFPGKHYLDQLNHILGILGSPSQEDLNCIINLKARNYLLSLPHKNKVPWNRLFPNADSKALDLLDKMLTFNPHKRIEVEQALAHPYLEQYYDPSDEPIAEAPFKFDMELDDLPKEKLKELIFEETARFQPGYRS
Procedure, shortened: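 IMAP fluorescence-polarization assay, in which phosphorylated fluorescent peptide substrates bind immobilized metal beads. Reactions ran at ATP three times Km.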

[7] = Tmax in C57/BL6 mouse at 50 mg/kg, po bid for 5 days; format: ADME, organism-based; parameters: dose 50 mg/kg, route oral; conditions: in vivo; procedure, shortened: as §1
[8] = system: Mus musculus; experiment: Dose normalized AUC in C57/BL6 mouse at 100 mg/kg, po bid for 5 days; format: ADME, organism-based; parameters: dose 100 mg/kg, route oral; conditions: in vivo, 120 h; procedure, shortened: as §1
[9] = Cmax in C57/BL6 mouse at 100 mg/kg, po bid for 5 days; format: ADME, organism-based; parameters: dose 100 mg/kg, route oral; conditions: in vivo; procedure, shortened: as §1
[10] = AUC in C57/BL6 mouse at 50 mg/kg, po bid for 5 days; format: ADME, organism-based; parameters: dose 50 mg/kg, route oral; conditions: plasma; procedure, shortened: as §1
[11] = target: Epidermal growth factor receptor (Homo sapiens, UniProt P00533); experiment: Inhibition of human recombinant His-tagged intracellular domain of EGFR using biotin-EEEEYFELV as substrate by HTRF assay
Chain of Epidermal growth factor receptor (P00533 whole entry, the tested form may be a part): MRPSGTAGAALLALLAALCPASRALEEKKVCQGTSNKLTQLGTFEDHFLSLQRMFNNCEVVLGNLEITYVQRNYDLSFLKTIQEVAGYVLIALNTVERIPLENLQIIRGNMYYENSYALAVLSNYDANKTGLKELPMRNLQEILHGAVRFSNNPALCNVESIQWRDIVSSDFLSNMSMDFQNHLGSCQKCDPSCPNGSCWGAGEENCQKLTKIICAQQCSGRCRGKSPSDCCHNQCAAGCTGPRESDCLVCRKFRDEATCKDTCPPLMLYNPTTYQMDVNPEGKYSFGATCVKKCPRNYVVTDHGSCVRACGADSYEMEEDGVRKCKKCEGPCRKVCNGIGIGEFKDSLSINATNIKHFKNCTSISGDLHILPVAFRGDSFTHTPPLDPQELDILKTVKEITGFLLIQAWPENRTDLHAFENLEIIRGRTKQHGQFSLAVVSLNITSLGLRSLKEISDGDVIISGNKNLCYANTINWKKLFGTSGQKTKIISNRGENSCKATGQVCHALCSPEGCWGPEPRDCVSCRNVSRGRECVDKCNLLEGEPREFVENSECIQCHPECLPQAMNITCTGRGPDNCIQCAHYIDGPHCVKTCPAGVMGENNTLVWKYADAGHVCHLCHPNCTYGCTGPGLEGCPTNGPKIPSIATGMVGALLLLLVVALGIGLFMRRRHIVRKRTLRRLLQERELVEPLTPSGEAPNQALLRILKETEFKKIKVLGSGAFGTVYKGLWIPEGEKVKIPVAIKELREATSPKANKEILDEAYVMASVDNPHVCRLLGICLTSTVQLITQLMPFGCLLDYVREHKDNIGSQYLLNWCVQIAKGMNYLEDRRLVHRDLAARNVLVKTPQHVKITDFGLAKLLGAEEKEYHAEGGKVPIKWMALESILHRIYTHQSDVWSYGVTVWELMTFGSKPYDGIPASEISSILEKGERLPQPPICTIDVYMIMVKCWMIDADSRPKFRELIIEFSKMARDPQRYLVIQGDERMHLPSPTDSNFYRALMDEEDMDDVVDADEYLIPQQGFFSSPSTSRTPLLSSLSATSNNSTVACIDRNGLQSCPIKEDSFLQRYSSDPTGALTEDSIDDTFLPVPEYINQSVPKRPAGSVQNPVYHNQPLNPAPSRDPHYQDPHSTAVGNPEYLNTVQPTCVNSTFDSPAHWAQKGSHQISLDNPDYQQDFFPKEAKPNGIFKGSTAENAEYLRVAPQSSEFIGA

[12] = Volume of distribution at steady state in Wistar rat at 5 mg/kg, iv; format: ADME, organism-based; parameters: dose 5 mg/kg, route intravenous; conditions: in vivo, read-out: Vdss
Procedure, shortened: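 Single 5 mg/kg iv dose to Wistar rats via femoral arterial catheter, vehicle 2% DMA, 10% PEG400, 88% of 40% HPBCD in water, 2.5 mL/kg. Jugular blood at 1, 7, 15, 30 min and 1, 3, 6, 12, 24 h; plasma by LC-MS/MS. Vdss by non-compartmental analysis per animal, averaged.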

[13] = Cmax in Wistar rat at 50 mg/kg, po; format: ADME, organism-based; parameters: dose 50 mg/kg, route oral; conditions: in vivo
Procedure, shortened: (§2)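 Wistar rats received one dose, either iv 5 mg/kg via femoral arterial catheter (2% DMA/10% PEG400/88% of 40% HPBCD) or po 50 mg/kg (2% Klucel LF/0.1% Tween 80). Blood came from an implanted jugular catheter, up to 24 h (iv) or 48 h (po), into EDTA. Plasma LC-MS/MS; individual non-compartmental parameters were averaged.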

[14] = system: Mus musculus; experiment: Dose normalized AUC in C57/BL6 mouse at 50 mg/kg, po bid for 5 days; format: ADME, organism-based; parameters: dose 50 mg/kg, route oral; conditions: in vivo, 120 h; procedure, shortened: as §1
[15] = target: Fibroblast growth factor receptor (Homo sapiens, UniProt P22607+P11362+P22455+P21802); experiment: Inhibition of human recombinant GST-tagged intracellular domain of FGFR using biotin-EEEEYFELV as substrate by HTRF assay
[16] = Clearance in athymic nude mouse at 10 mg/kg, iv; format: ADME, organism-based; parameters: dose 10 mg/kg, route intravenous; conditions: in vivo
Procedure, shortened: (§3)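 Athymic nude mice received one dose, either iv 10 mg/kg in 2% DMA/10% PEG400/88% of 40% HPBCD in water, or po 50 mg/kg in 2% Klucel LF/0.1% Tween 80. Retro-orbital or terminal cardiac blood was drawn from 1 min (iv) or 5 min (po) to 24 h into EDTA. Plasma was analysed by LC-MS/MS. Composite parameters were obtained by non-compartmental analysis, with AUC extrapolated to infinity.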

[17] = AUC in Wistar rat at 50 mg/kg, po; format: ADME, organism-based; parameters: dose 50 mg/kg, route oral; conditions: plasma; procedure, shortened: as §2
[18] = Oral bioavailability in athymic nude mouse at 50 mg/kg; format: ADME, organism-based; conditions: in vivo; procedure, shortened: as §3
[19] = Clearance in Wistar rat at 5 mg/kg, iv; format: ADME, organism-based; parameters: dose 5 mg/kg, route intravenous; conditions: in vivo; procedure, shortened: as §2
[20] = Cmax in C57/BL6 mouse at 50 mg/kg, po bid for 5 days; format: ADME, organism-based; parameters: dose 50 mg/kg, route oral; conditions: in vivo; procedure, shortened: as §1
[21] = target: T1, Ephrin type-B receptor 3 (Homo sapiens, UniProt P54753); experiment: Inhibition of EphB3
T1 sequence (P54753 whole entry): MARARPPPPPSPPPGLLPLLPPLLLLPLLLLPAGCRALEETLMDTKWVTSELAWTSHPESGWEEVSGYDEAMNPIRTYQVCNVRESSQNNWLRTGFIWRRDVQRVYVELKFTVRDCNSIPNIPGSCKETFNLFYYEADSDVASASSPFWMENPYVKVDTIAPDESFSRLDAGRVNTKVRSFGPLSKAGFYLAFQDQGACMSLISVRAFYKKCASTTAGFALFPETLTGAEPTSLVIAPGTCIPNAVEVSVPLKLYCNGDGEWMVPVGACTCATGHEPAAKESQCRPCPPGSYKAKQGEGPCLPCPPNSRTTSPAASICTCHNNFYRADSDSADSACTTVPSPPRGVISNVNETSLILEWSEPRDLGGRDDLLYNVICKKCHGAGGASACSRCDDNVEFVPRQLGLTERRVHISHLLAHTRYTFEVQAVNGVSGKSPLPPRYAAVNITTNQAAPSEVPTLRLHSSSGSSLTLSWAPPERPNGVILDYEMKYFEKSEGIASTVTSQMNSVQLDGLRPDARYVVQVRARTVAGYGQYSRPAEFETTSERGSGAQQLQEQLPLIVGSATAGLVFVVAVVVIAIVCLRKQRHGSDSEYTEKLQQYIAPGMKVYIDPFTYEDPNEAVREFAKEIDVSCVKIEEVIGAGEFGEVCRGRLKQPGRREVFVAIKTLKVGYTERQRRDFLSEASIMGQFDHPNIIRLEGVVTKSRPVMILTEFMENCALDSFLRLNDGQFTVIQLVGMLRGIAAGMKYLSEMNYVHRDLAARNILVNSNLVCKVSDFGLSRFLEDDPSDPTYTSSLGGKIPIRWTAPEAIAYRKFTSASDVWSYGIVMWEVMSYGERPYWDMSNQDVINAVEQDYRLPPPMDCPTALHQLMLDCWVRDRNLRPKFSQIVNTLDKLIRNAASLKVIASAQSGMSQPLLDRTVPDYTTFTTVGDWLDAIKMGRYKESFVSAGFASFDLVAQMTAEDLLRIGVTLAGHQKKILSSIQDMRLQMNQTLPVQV

[22] = AUC in athymic nude mouse at 50 mg/kg, po; format: ADME, organism-based; parameters: dose 50 mg/kg, route oral; conditions: plasma; procedure, shortened: as §3
[23] = AUC in C57/BL6 mouse at 100 mg/kg, po bid for 5 days; format: ADME, organism-based; parameters: dose 100 mg/kg, route oral; conditions: plasma; procedure, shortened: as §1

Chain of Tyrosine-protein kinase Fyn (P06241 whole entry): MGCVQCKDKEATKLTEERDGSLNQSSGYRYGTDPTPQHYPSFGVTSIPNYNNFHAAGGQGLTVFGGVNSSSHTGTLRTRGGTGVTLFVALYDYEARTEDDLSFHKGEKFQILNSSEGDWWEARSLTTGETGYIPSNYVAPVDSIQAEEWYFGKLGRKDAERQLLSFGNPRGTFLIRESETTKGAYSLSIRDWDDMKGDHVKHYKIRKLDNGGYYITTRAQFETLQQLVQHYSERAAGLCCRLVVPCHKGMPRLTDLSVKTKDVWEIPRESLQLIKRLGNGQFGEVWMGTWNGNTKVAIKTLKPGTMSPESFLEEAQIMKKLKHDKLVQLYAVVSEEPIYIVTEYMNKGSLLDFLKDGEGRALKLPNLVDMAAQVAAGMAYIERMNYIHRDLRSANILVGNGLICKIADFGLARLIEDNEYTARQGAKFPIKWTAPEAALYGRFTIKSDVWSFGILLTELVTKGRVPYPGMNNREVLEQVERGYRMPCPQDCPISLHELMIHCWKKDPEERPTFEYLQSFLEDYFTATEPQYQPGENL

`COc1ccc(N2Cc3cnc(Nc4ccccc4)nc3N([C@@H]3CC[C@@H](O)C3)C2=O)cc1` (racemic) gave an IC50 [1] of 0.322 µM, an AUC/dose [2] of 1458 ng·h/mL/mg/kg and an IC50 [3] of 4.2 µM. The Cmax [4] was 12000 ng/mL, the AUC/dose [5] was 1199 ng·h/mL/mg/kg and the IC50 [6] was 3.04 µM. It also gave a Tmax [7] of 30 min, an AUC/dose [8] of 1458 ng·h/mL/mg/kg and a Cmax [9] of 47700 ng/mL. For the same compound, the AUC at 120 h [10] was 75500 ng·h/mL, the IC50 [11] was 0.31 µM and the Vd [12] was 5.3 L/kg. It also gave a Cmax [13] of 7180 ng/mL, an AUC/dose [14] of 1510 ng·h/mL/mg/kg and an IC50 [15] of 0.029 µM. For the same compound, the clearance [16] was 15.1 mL/min/kg, the AUC [17] was 26500 ng·h/mL and the bioavailability [18] was 93%. For the same compound, the clearance [19] was 23.1 mL/min/kg, the Cmax [20] was 28400 ng/mL and the IC50 [21] was 1.09 µM. For the same compound, the AUC [22] was 51300 ng·h/mL and the AUC at 120 h [23] was 150000 ng·h/mL.
